We go through 8 compounds from ChEMBL document CHEMBL2021849, “Synergistic TRAIL sensitizers from Barleria alluaudii and Diospyros maritima” (J Nat Prod, 2012).

The subject of assay [1] is ACHN. The assay can be described thus: Ratio of EC50 for human ACHN cells to EC50 for human ACHN cells in presence of 40 ng/ml TRAIL. In kind it is functional. In short, it runs like this:
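Synergy taken as the ratio of the two EC50 values read from ACHN cell death curves, one run without TRAIL and one with 40 ng/mL TRAIL. Treatment lasted 20–24 h.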

Assay [2] relates to ACHN. The experiment in a line: Cytotoxicity against human ACHN cells assessed as cell death after 20 to 24 hrs by XTT assay. In kind it is functional, cell-based. A general note: Formazan colour is commonly taken as a measure of viable cells.
Assay [3] deals with ACHN. The experiment in a line: Cytotoxicity against human ACHN cells assessed as cell death after 20 to 24 hrs by XTT assay in presence of 40 ng/ml TRAIL. In kind it is functional, cell-based.

Some results are limits rather than exact numbers.

The EC50 is the midpoint of the concentration-response curve. As to `CC(C)=CC[C@]12O[C@H]1C(=O)c1ccccc1C2=O`, in assay [1], the “Ratio EC50” value amounted to 2.4. The EC50 in assay [2] amounted to 39.7 µM; in assay [3], 16.7 µM.
Taken in the same sequence, the figures for `CC(C)=CC[C@]12O[C@H]1C(=O)c1cccc(O)c1C2=O` were 1.4, 6.4 µM and 4.7 µM.
As to `C[C@@H]1CC(=O)c2c(O)cccc2[C@@H]1O`, the concentration giving a half-maximal response (EC50) in assay [2] and in assay [3] was above 60 µM in each case.
For the compound `CC1=CC(=O)c2c(ccc(C(C)c3ccc4c(c3O)C(=O)C=C(C)C4=O)c2O)C1=O`, the concentration for a half-maximal effect (EC50) in assay [2] and in assay [3] was above 30 µM throughout.
On to `CC1=CC(=O)c2c(ccc(-c3ccc4c(c3O)C(=O)C=C(C)C4=O)c2O)C1=O` [ELLIPTINONE], for which the “Ratio EC50” value in assay [1] is listed as 3.5. Besides, the half-maximal effective concentration (EC50) worked out at 13.2 µM in assay [2] and 3.8 µM in assay [3].
Taken in the same sequence, the figures for `CC1=CC(=O)c2c(O)ccc(-c3ccc(O)c4c3C(=O)C(C)=CC4=O)c2C1=O` [MARITINONE] were 3.8, 5.8 µM and 1.5 µM.
Taken in the same sequence, the figures for `CC1=CC(=O)c2c(O)cccc2C1=O` [PLUMBAGIN] were 2, 7.3 µM and 3.7 µM.
Take `Cc1ccc2c(c1)C(=O)c1ccccc1C2=O` [TECTOQUINONE]: the EC50 in assay [2] and in assay [3] was above 50 µM each time.
